Active and inactive are the calls of the source. The calls are words filed in the database; no cut-off is given here.
Columns and labels:
Plasmodium falciparum [1] = experiment: Antiplasmodial activity against chloroquine-sensitive Plasmodium falciparum 3D7 by Malaria SYBR Green I-nucleic acid staining based fluorescence assay; assay type: functional, organism-based
In short: (§1)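 SYBR Green I fluorescence assay (MSF). DMSO stock at 5 mg/mL, two-fold serial dilutions in RPMI-1640-FBS, tested in duplicate wells. Parasitized erythrocytes (0.8% parasitaemia, 1.0% cell suspension) incubated 72 h at 37 °C under 5% CO2. Lysis buffer with SYBR Green I added, 1 h at 37 °C. Fluorescence read at 485/530 nm.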

Plasmodium falciparum [2] = experiment: Antiplasmodial activity against chloroquine-resistant Plasmodium falciparum K1 by Malaria SYBR Green I-nucleic acid staining based fluorescence assay; assay type: functional, organism-based; in short: as §1
Plasmodium falciparum [3] = experiment: Resistance index, ratio of IC50 for chloroquine-resistant Plasmodium falciparum K1 to IC50 for chloroquine-sensitive Plasmodium falciparum 3D7; assay type: functional
In short: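 Resistance index computed as IC50 (K1) / IC50 (3D7). Both IC50s come from the 72 h SYBR Green I fluorescence assay on P. falciparum-infected erythrocytes, run with two-fold serial dilutions in duplicate wells.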

[4] = Selectivity index, ratio of CC50 for african green monkey Vero cells to IC50 for chloroquine-sensitive Plasmodium falciparum; assay type: functional
Heme = experiment: Binding affinity to heme assessed as inhibition of 1-oleoyl-rac-glycerol-induced beta-hematin polymerization by UV spectrophotometry
[5] = Binding affinity to hematin in 40% aqueous DMSO and 20 mM HEPES buffer at pH 7.5 at 25 degC
Plasmodium yoelii [6] = experiment: Antimalarial activity against chloroquine-resistant Plasmodium yoelii N-67infected in Swiss Albino mouse assessed as suppression of parasitemia at 100 mg/kg, po once daily for 7 days measured on day 4 post infection; assay type: functional
In short: (§2)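 P. yoelii N-67 (innately CQ-resistant) infection in Swiss albino mice (22 ± 2 g), 1 × 10^6 parasitized RBC on day 0. Groups of five dosed orally once daily from day 0, 100 mg/kg/day as aqueous suspension with a few drops of Tween 80. Parasitaemia read from thin blood smears every four days. % suppression uses the group mean vs untreated controls. Survival and cure (no parasitaemia) tracked to day 28.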

Plasmodium yoelii [7] = experiment: Antimalarial activity against chloroquine-resistant Plasmodium yoelii N-67infected in Swiss Albino mouse assessed as mouse survival on day 28 at 100 mg/kg, po once daily for 7 days measured on day 4 post infection; assay type: functional, organism-based; design: dose 100 mg/kg; in short: as §2
Plasmodium yoelii [8] = experiment: Antimalarial activity against chloroquine-resistant Plasmodium yoelii N-67infected in Swiss Albino mouse assessed as mouse cured on day 28 at 100 mg/kg, po once daily for 7 days measured on day 4 post infection; assay type: functional, organism-based; design: dose 100 mg/kg; in short: as §2
Plasmodium yoelii [9] = experiment: Antimalarial activity against chloroquine-resistant Plasmodium yoelii N-67infected in Swiss Albino mouse assessed as suppression of parasitemia at 20 mg/kg, po once daily for 4 days measured on day 4 post infection; assay type: functional; conditions: N-67, 96 h
In short: (§3)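 Reference arm in the N-67 P. yoelii Swiss albino mouse model. 1 × 10^6 parasitized RBC given on day 0, five mice per group, oral dosing once daily. Parasitaemia from thin blood smears every four days; % suppression from the group mean vs untreated controls. Survival and cure (no parasitaemia) followed to day 28.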

Plasmodium yoelii [10] = experiment: Antimalarial activity against chloroquine-resistant Plasmodium yoelii N-67infected in Swiss Albino mouse assessed as mouse survival on day 28 at 20 mg/kg, po once daily for 4 days measured on day 4 post infection; assay type: functional, organism-based; design: dose 20 mg/kg; in short: as §3
Plasmodium yoelii [11] = experiment: Antimalarial activity against chloroquine-resistant Plasmodium yoelii N-67infected in Swiss Albino mouse assessed as mouse cured on day 28 at 20 mg/kg, po once daily for 4 days measured on day 4 post infection; assay type: functional, organism-based; design: dose 20 mg/kg; in short: as §3
Plasmodium yoelii [12] = experiment: Antimalarial activity against chloroquine-resistant Plasmodium yoelii N-67infected in Swiss Albino mouse assessed as suppression of parasitemia at 100 mg/kg, po once daily for 4 days measured on day 4 post infection; assay type: functional; conditions: N-67, 96 h; in short: as §2
Plasmodium yoelii [13] = experiment: Antimalarial activity against chloroquine-resistant Plasmodium yoelii N-67infected in Swiss Albino mouse assessed as mouse survival on day 28 at 100 mg/kg, po once daily for 4 days measured on day 4 post infection; assay type: functional, organism-based; design: dose 100 mg/kg; in short: as §2
Plasmodium yoelii [14] = experiment: Antimalarial activity against chloroquine-resistant Plasmodium yoelii N-67infected in Swiss Albino mouse assessed as mouse cured on day 28 at 100 mg/kg, po once daily for 4 days measured on day 4 post infection; assay type: functional, organism-based; design: dose 100 mg/kg; in short: as §2

| SMILES | IC50 (Plasmodium falciparum [1]) | IC50 (Plasmodium falciparum [2]) | Ratio IC50 (Plasmodium falciparum [3]) | Selectivity Index [4] | IC50 (Heme) | log K [5] | inhibition in vivo at 100 mg/kg (Plasmodium yoelii [6]) | Activity (Plasmodium yoelii [7]) | Activity (Plasmodium yoelii [8]) | inhibition in vivo at 20 mg/kg (Plasmodium yoelii [9]) | Activity (Plasmodium yoelii [10]) | Activity (Plasmodium yoelii [11]) | inhibition in vivo at 100 mg/kg (Plasmodium yoelii [12]) | Activity (Plasmodium yoelii [13]) | Activity (Plasmodium yoelii [14]) |
| --- | --- | --- | --- | --- | --- | --- | --- | --- | --- | --- | --- | --- | --- | --- | --- |
| C[C@H](CCCN(C)C)Nc1ccnc2cc(Cl)ccc12 | 6 nM | 202 nM | 33.74 | 28483 | 190000 nM | 5.77 |  |  |  |  |  |  |  |  |  |
| C[C@H](CCCN1CCN(C)CC1)Nc1ccnc2cc(Cl)ccc12 | 6.92 nM | 105 nM | 15.2 | 18245 | 180000 nM | 5.53 | 100% | Active |  |  |  |  |  |  |  |
| CCN(CC)CCC[C@H](C)Nc1ccnc2cc(Cl)ccc12 |  |  |  |  |  |  | 100% |  | inactive |  |  |  |  |  |  |
| C[C@@H](CCCN1CCN(C)CC1)Nc1ccnc2cc(Cl)ccc12 | 14.2 nM | 21.8 nM | 1.53 | 14744 | 140000 nM | 4.73 | 100% | Active |  |  |  |  |  |  |  |
| CCN(CC)CCC[C@@H](C)Nc1ccnc2cc(Cl)ccc12 [(R)-CHLOROQUINE] |  |  |  |  |  |  | 100% |  | inactive |  |  |  |  |  |  |
| C[C@@H](CCCNC(C)(C)C)Nc1ccnc2cc(Cl)ccc12 | 33 nM | > 1560 nM | >47.43 | 7100 | 150000 nM | 5.04 |  |  |  |  |  |  |  |  |  |
| C[C@@H](CCCN1CCCCC1)Nc1ccnc2cc(Cl)ccc12 | 14.9 nM | 121 nM | 8.09 | 20154 | 150000 nM | 5.4 |  |  |  |  |  |  |  |  |  |
| C[C@H](CCCN1CCOCC1)Nc1ccnc2cc(Cl)ccc12 | 28.1 nM | 106 nM | 3.76 | 4186 | 150000 nM | 5.69 |  |  |  |  |  |  |  |  |  |
| CCN(C)CCC[C@@H](C)Nc1ccnc2cc(Cl)ccc12 | 7.78 nM | 287 nM | 36.92 | 15838 | 140000 nM | 3.63 |  |  |  |  |  |  |  |  |  |
| C[C@@H](CCCN1CCCC1)Nc1ccnc2cc(Cl)ccc12 | 15.8 nM | 60.4 nM | 3.83 | 1469 | 180000 nM | 5.19 | 100% |  | inactive |  |  |  |  |  |  |
| C[C@@H](CCCN(C)C)Nc1ccnc2cc(Cl)ccc12 | 17.1 nM | 358 nM | 20.88 | 12483 | 150000 nM | 4.95 |  |  |  |  |  |  |  |  |  |
| C[C@H](CCCN1CCCC1)Nc1ccnc2cc(Cl)ccc12 | 10.2 nM | 125 nM | 12.23 | 14140 | 140000 nM | 6.02 | 100% | inactive | inactive |  |  |  |  |  |  |
| CCN(CC)CCCC(C)Nc1ccnc2cc(Cl)ccc12 (racemic) [CHLOROQUINE] |  |  |  |  |  |  |  |  |  | 99% | Active | inactive |  |  |  |
| C[C@H](CCCN1CCCCC1)Nc1ccnc2cc(Cl)ccc12 | 52.9 nM | 536 nM | 10.13 | 4257 | 130000 nM | 7.19 |  |  |  |  |  |  |  |  |  |
| C[C@@H](CCCN1CCOCC1)Nc1ccnc2cc(Cl)ccc12 | 14 nM | 56.8 nM | 4.05 | 19256 | 190000 nM | 6 |  |  |  |  |  |  | 99.6% | Active | inactive |
| CCCCCCCCN(CCCCCCCC)CCC[C@H](C)Nc1ccnc2cc(Cl)ccc12 | 94.8 nM | 7.95 nM | 0.084 | 103.94 | 200000 nM | 5.58 | 14.5% | inactive | inactive |  |  |  |  |  |  |
| C[C@H](CCCNC(C)(C)C)Nc1ccnc2cc(Cl)ccc12 | 4.66 nM | > 1560 nM | >335 | 24459 | 170000 nM | 5.71 |  |  |  |  |  |  |  |  |  |
| CCN(C)CCC[C@H](C)Nc1ccnc2cc(Cl)ccc12 | 12.4 nM | 258 nM | 20.85 | 26389 | 150000 nM | 5.61 |  |  |  |  |  |  |  |  |  |
| CCCCCCCCN(CCCCCCCC)CCC[C@@H](C)Nc1ccnc2cc(Cl)ccc12 | 78.6 nM | 126 nM | 1.6 | 44.28 | 190000 nM | 5.02 | 9.5% | inactive | inactive |  |  |  |  |  |  |

Source: ChEMBL document CHEMBL3352664 (Bioorg Med Chem, 2014)
